# Measurements of several laboratories.
# Compare with care: the assays were run in different laboratories.
# Target: Serine/threonine-protein kinase Nek7 (NEK7, Homo sapiens, UniProt Q8TDX7)
Structure (SMILES),effect on,mode,method,cells,tested at,endpoint,result
CS(=O)(=O)CCNCc1ccc(-c2ccc3ncnc(Nc4ccc(OCc5cccc(F)c5)c(Cl)c4)c3c2)o1,cell-free assay,,,,0.5 µM,remaining signal,98.7%
O=c1nc(-c2ccccn2)sc2ccccc12,binding,,competition with immobilised ligand,,1 µM,remaining binding,75%
Cn1c2c(c3ccc(Cl)c(Cl)c31)C(C#N)C1(CCCC1)NC2=O (stereo not drawn),thermal stability,,DSF,,10 µM,ΔTm,0 °C
Clc1ccc(Nc2nnc(Cc3ccncc3)c3ccccc23)cc1,cell-free assay,,,,0.5 µM,remaining signal,96.8%
C[C@@]1(Cc2ccc(C#N)cc2)C(=O)N(c2cc(Cl)cc(Cl)c2)c2ncc(C(=O)NC3(c4nc(C5CCC5)no4)CC3)n21,cell-free assay,,competition with immobilised ligand,,1 µM,remaining binding,100%
Cc1ccc(Nc2nccc(N(C)c3ccc4c(C)n(C)nc4c3)n2)cc1S(N)(=O)=O,enzyme activity,inhibitor,,,10 µM,inhibition,-6%
Cn1c2c(c3ccc(Cl)c(Cl)c31)C(C#N)C1(CCN(C(=O)OC(C)(C)C)CC1)NC2=O (racemic),thermal stability,,DSF,,10 µM,ΔTm,0 °C
CCCCNc1ncc2c(-c3ccc(F)cc3)nn(C[C@H]3CC[C@H](N)CC3)c2n1,target engagement in cells,inhibitor,chemoproteomics,,20 mM,inhibition,6.6%
N#CCCc1ccc2c(c1)-c1[nH]c3ccc([N+](=O)[O-])cc3c1CC(=O)N2,cell-free assay,,,,0.5 µM,remaining signal,87.4%
CCCS(=O)(=O)Nc1ccc(F)c(C(=O)c2c[nH]c3ncc(-c4ccc(Cl)cc4)cc23)c1F,enzyme activity,inhibitor,,,1 µM,inhibition,< 10%
CC(C)(C)c1nc2c(s1)c1nc(N)ncc1c1ccc(NS(=O)(=O)c3c(F)cccc3F)c(F)c12,enzyme activity,inhibitor,radiometric,,1 µM,remaining activity,27%
C[C@@H](c1cccc(C#N)c1)n1cc(Cl)cc(C(N)=O)c1=N,cell-free assay,,competition with immobilised ligand,,1 µM,remaining binding,89%
Cn1c2c(c3ccc(Cl)c(Cl)c31)C(C#N)C1(CCOCC1)NC2=O (stereo not drawn),thermal stability,,DSF,,10 µM,ΔTm,-0.5 °C
CC/C(=N\NC(=O)NCc1cccc(O)c1)c1ccc(O)c(C)c1O,enzyme activity,inhibitor,,,0.1 µM,inhibition,6.5%
Cc1sc(C(=O)NC2COC2)cc1-n1cc(NC(=O)Nc2c(F)cccc2Cl)cn1,enzyme activity,inhibitor,,,10 µM,remaining activity,100%
O=C(O)[C@H]1[C@H](Cn2nnc3ccccc3c2=O)CC[C@@H]1C(=O)c1ccc(OCCC2CCOCC2)cc1,cell-free assay,,competition with immobilised ligand,,1 µM,remaining binding,100%
Cc1cnc(NC2CCOCC2)nc1-n1cnc(C(=O)NC(CN)c2cc(F)cc(Cl)c2)c1 (stereo not drawn),enzyme activity,inhibitor,radiometric,,1 µM,remaining activity,99%
CCN1CCN(Cc2ccc(NC(=O)c3ccc(C)c(Oc4ccnc5[nH]ccc45)c3)cc2C(F)(F)F)CC1,target engagement in cells,inhibitor,chemoproteomics,A-375,5 µM,inhibition,0.277%
CNC(=O)c1cc(Oc2ccc(NC(=O)Nc3ccc(Cl)c(C(F)(F)F)c3)cc2)ccn1,enzyme activity,inhibitor,,,0.3 µM,inhibition,-9%
O=C(Nc1cnn(-c2csc(C(=O)NC3COC3)c2)c1)Nc1ccccc1Cl,enzyme activity,inhibitor,,,5 µM,remaining activity,102%
Nc1c(C(=O)NCc2ccc(C(=O)NCCCC3CCCCC3)cc2)cnn1-c1ccccc1,cell-free assay,,competition with immobilised ligand,,0.1 µM,remaining binding,99%
COc1cc(Cl)c(C(=O)N[C@@H](CN[C@H]2CC[C@@H](N)CC2)Cc2ccc(C#N)cc2)cc1-c1ccc(CN[C@H](C)c2ccc(C)cc2)o1,enzyme activity,inhibitor,,,1 µM,remaining activity,99%
CCCCN(CCCC)C(=O)CN1C[C@H](c2cc(OC)c3c(c2)OCO3)[C@@H](C(=O)O)[C@@H]1CC(C)(C)CCC,cell-free assay,,competition with immobilised ligand,,1 µM,remaining binding,100%
COc1cccc2c(NCc3ccccc3)nc(-n3c(N)nc4ccccc43)nc12,target engagement in cells,inhibitor,chemoproteomics,,20 mM,inhibition,-1%
CC(C)(O)[C@H]1CC[C@H](Nc2ccc3ncc(-c4cccc(C(F)(F)F)c4)n3n2)CC1,enzyme activity,inhibitor,,,1 µM,remaining activity,93.6%
Cc1c(C(=O)O)cc(-c2ccc(C3CCNCC3)cc2)c2ccc(-c3ccc(C(F)(F)F)cc3)cc12,binding,,competition with immobilised ligand,,1 µM,remaining binding,100%
CC1(C)NC(=O)c2[nH]c3c(Cl)c(Cl)ccc3c2C1C#N (stereo not drawn),thermal stability,,DSF,,10 µM,ΔTm,-0.4 °C
CCN(CC)CCNC(=O)c1c(C)[nH]c(/C=C2\C(=O)Nc3ccc(F)cc32)c1C,enzyme activity,inhibitor,,,0.3 µM,inhibition,-8%
Cc1noc([C@H]2C[C@@H](c3ccc(C(F)(F)F)cc3)CN(C(=O)N3CCS(=O)(=O)C3)C2)n1,cell-free assay,,competition with immobilised ligand,,1 µM,remaining binding,100%
N#CC1c2c([nH]c3c(Cl)c(Cl)ccc23)C(=O)NC12CCCCC2 (racemic),thermal stability,,DSF,,10 µM,ΔTm,0.2 °C
